Assay results: ChEMBL document CHEMBL1126812, “Further insights into the molecular mechanisms of action of the serotonergic neurotoxin 5,7-dihydroxytryptamine” (J Med Chem, 1993)

Key:
[1] = test system: Mus musculus; test: Effect of central administration on whole mouse brain 5-hydroxyindole-3-acetic acid(5-HIAA)level after 1 week; assay type: functional, organism-based
Outline: (§1)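 Adult male outbred Hsd:ICR mice (25-35 g) under light ether anesthesia received a single 25 or 30 µg (free base) intracranial dose near the left lateral ventricle. Vehicle was 5 µL isotonic saline with 1.0 mg/mL ascorbate, and controls got vehicle alone. Mice were killed by focused microwave (250 ms, 7.0 kW) at 1 h, 1 day or 1 week. Brains were homogenized, spun at 50 000g (4 °C, 1 h) and filtered. Amines and metabolites were measured by LCEC as % of control ± sem, n = 11-18.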

[2] = test system: Mus musculus; test: Effect of central administration on whole mouse brain 3,4-di hydroxyphenylacetic acid (DOPAC)level after 1 week; assay type: functional, organism-based; outline: as §1
[3] = test system: Mus musculus; test: Effect of central administration on whole mouse brain 5-hydroxyindole-3-acetic acid(5-HIAA)level after 1 day; assay type: functional, organism-based; outline: as §1
[4] = test system: Mus musculus; test: Effect of central administration on whole mouse brain 5-hydroxyindole-3-acetic acid(5-HIAA)level after 1 hr; assay type: functional, organism-based; outline: as §1
[5] = test system: Mus musculus; test: Effect of central administration on whole mouse brain 5-hydroxytryptamine (5-HT) level after 1 day; assay type: functional, organism-based; outline: as §1
[6] = test system: Mus musculus; test: Effect of central administration on whole mouse brain 5-hydroxytryptamine (5-HT) level after 1 week; assay type: functional, organism-based; outline: as §1
[7] = test system: Mus musculus; test: Effect of central administration on whole mouse brain acetylcholine (ACh) level after 1 day; assay type: functional, organism-based
Outline: (§2)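 The dosing, vehicle, controls, microwave sacrifice, timepoints and brain processing were the same as for the amine lines. Whole mouse brain ACh and choline were measured by LCEC on 20 µL aliquots of the filtered 50 000g supernate, which had been stored at -80 °C. Values are % of vehicle controls ± sem, n = 11-18 per group.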

[8] = test system: Mus musculus; test: Effect of central administration on whole mouse brain acetylcholine (ACh) level after 1 hr; assay type: functional, organism-based; outline: as §2
[9] = test system: Mus musculus; test: Effect of central administration on whole mouse brain acetylcholine (ACh) level after 1 week; assay type: functional, organism-based; outline: as §2
[10] = test system: Mus musculus; test: Effect of central administration on whole mouse brain choline (Ch) level after 1 day; assay type: functional, organism-based; outline: as §2
[11] = test system: Mus musculus; test: Effect of central administration on whole mouse brain choline (Ch) level after 1 hr; assay type: functional, organism-based; outline: as §2
[12] = test system: Mus musculus; test: Effect of central administration on whole mouse brain dopamine (DA) level after 1 day; assay type: functional, organism-based; outline: as §1
[13] = test system: Mus musculus; test: Effect of central administration on whole mouse brain dopamine (DA) level after 1 hr; assay type: functional, organism-based; outline: as §1
[14] = test system: Mus musculus; test: Effect of central administration on whole mouse brain dopamine (DA) level after 1 week; assay type: functional, organism-based; outline: as §1
[15] = test system: Mus musculus; test: Effect of central administration on whole mouse brain homovanillic acid (HAV) level after 1 day; assay type: functional, organism-based; outline: as §1
[16] = test system: Mus musculus; test: Effect of central administration on whole mouse brain homovanillic acid (HAV) level after 1 hr; assay type: functional, organism-based; outline: as §1
[17] = test system: Mus musculus; test: Effect of central administration on whole mouse brain homovanillic acid (HAV) level after 1 week; assay type: functional, organism-based; outline: as §1
[18] = test system: Mus musculus; test: Effect of central administration on whole mouse brain norepinephrine (NE) level after 1 day; assay type: functional, organism-based; outline: as §1
[19] = test system: Mus musculus; test: Effect of central administration on whole mouse brain norepinephrine (NE) level after 1 hr; assay type: functional, organism-based; outline: as §1
[20] = test system: Mus musculus; test: Effect of central administration on whole mouse brain norepinephrine (NE) level after 1 week; assay type: functional, organism-based; outline: as §1
[21] = test system: Mus musculus; test: Effect of central administration on whole mouse brain 5-HT (5-HT) after 1 hr; assay type: functional, organism-based; outline: as §1
[22] = test system: Mus musculus; test: Effect of central administration on whole mouse brain 3,4-di hydroxyphenylacetic acid (DOPAC) level after 1 day; assay type: functional, organism-based; outline: as §1
[23] = test system: Mus musculus; test: Effect of central administration on whole mouse brain 3,4-di hydroxyphenylacetic acid (DOPAC) level after 1 hr; assay type: functional, organism-based; outline: as §1
[24] = test system: Mus musculus; test: Weight which caused death of 50% of the treated animals within 1 hr following drug administration; assay type: ADME, organism-based; conditions: in vivo
Outline: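 Adult male outbred Hsd:ICR albino mice, 25-35 g, given compound (dose as free base) intracranially near the left lateral ventricle under light ether anesthesia, in 5 µL isotonic saline containing 1.0 mg/mL ascorbic acid. Deaths within 1 h were scored, and LD50 (injected weight) was derived by Dixon's statistical method, reported as mean ± standard deviation on a log microgram scale.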

[25] = test system: Mus musculus; test: Effect of central administration on whole mouse brain choline (Ch) level after 1 week; assay type: functional, organism-based; outline: as §2
[26] = test system: Mus musculus; test: Effect of central administration on whole mouse brain 5-hydroxyindole-3-acetic acid (5-HIAA) level after 1 day; assay type: functional, organism-based; outline: as §1
[27] = test system: Mus musculus; test: Effect of central administration on whole mouse brain 5-hydroxyindole-3-acetic acid (5-HIAA) level after 1 hr; assay type: functional, organism-based; outline: as §1
[28] = test system: Mus musculus; test: Effect of central administration on whole mouse brain 5-hydroxyindole-3-acetic acid (5-HIAA) level after 1 week; assay type: functional, organism-based; outline: as §1
[29] = test system: Mus musculus; test: Effect of central administration on whole mouse brain 5-hydroxytryptamine (5-HT) after 1 day; assay type: functional, organism-based; outline: as §1
[30] = test system: Mus musculus; test: Effect of central administration on whole mouse brain cholin (Ch) level after 1 day; assay type: functional, organism-based; outline: as §2
[31] = test system: Mus musculus; test: Effect of central administration on whole mouse brain cholin (Ch) level after 1 hr; assay type: functional, organism-based; outline: as §2
[32] = test system: Mus musculus; test: Effect of central administration on whole mouse brain cholin (Ch) level after 1 week; assay type: functional, organism-based; outline: as §2
[33] = test system: Mus musculus; test: Effect of central administration on whole mouse brain 5-HT (5-HT) after 1 week; assay type: functional, organism-based; outline: as §1
[34] = test system: Mus musculus; test: Effect of central administration on whole mouse brain 3,4-di hydroxyphenylacetic acid (DOPAC) level after 1 week; assay type: functional, organism-based; outline: as §1

NCCc1c[nH]c2c1C(=O)C(=O)C=C2O
Level [1]: 106% | Level [2]: 117% | Level [3]: 82% | Level [4]: 159% | Level [5]: 72% | Level [6]: 104% | Level [7]: 65% | Level [8]: 100% | Level [9]: 107% | Level [10]: 57% | Level [11]: 153% | Level [12]: 79% | Level [13]: 92% | Level [14]: 114% | Level [15]: 92% | Level [16]: 147% | Level [17]: 112% | Level [18]: 84% | Level [19]: 80% | Level [20]: 114% | Level [21]: 89% | Level [22]: 107% | Level [23]: 54% | LD50 [24]: 29.6 µg | Level [25]: 106%

NCCc1c[nH]c2c1C(=O)C(O)=C(C1=C(O)c3[nH]cc(CCN)c3C(=O)C1=O)C2=O
Level [26]: 76% | Level [27]: 118% | Level [28]: 152% | Level [29]: 75% | Level [7]: 78% | Level [8]: 83% | Level [9]: 123% | Level [30]: 78% | Level [31]: 126% | Level [32]: 115% | Level [12]: 85% | Level [13]: 97% | Level [15]: 85% | Level [16]: 102% | Level [18]: 82% | Level [19]: 95% | Level [20]: 89% | Level [21]: 88% | Level [33]: 103% | Level [22]: 116% | Level [23]: 74% | Level [34]: 101% | LD50 [24]: 25.4 µg

NCCc1c[nH]c2c(O)cc(O)cc12
LD50 [24]: 51.8 µg
